From ChEMBL document CHEMBL1147651, “Orally active 1,2,4-trioxanes: synthesis and antimalarial assessment of a new series of 9-functionalized 3-(1-arylvinyl)-1,2,5-trioxaspiro[5.5]undecanes against multi-drug-resistant plasmodium yoelii nigeriensis in mice” (2006)

What was measured:
Assay type in all cases: functional
[1] = system: Plasmodium yoelii nigeriensis; experiment: Antimalarial activity against multidrug-resistant Plasmodium yoelii nigeriensis in mice (Mus musculus) at 96 mg/kg/day peroral dose after 4 days; details: route oral
Method in brief: (§1)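 Colony-bred Swiss mice (25 ± 1 g) were given 1 × 10⁶ parasitized RBC on day 0. Groups of five were dosed orally from day 0 to 3 in two divided doses daily, 0.1 mL per dose, in groundnut oil (hemisuccinates in 5% NaHCO₃). Parasitemia was read from thin blood smears on days 4–28. % suppression = [(C − T)/C] × 100 against untreated controls. β-Arteether served as positive control.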

[2] = system: Plasmodium yoelii nigeriensis; experiment: Antimalarial activity against multidrug-resistant Plasmodium yoelii nigeriensis in mice (Mus musculus) at 48 mg/kg/day peroral dose over 4 days; details: route oral; method in brief: as §1
[3] = system: Plasmodium yoelii nigeriensis; experiment: Antimalarial activity against multidrug-resistant Plasmodium yoelii nigeriensis in mice (Mus musculus) at 24 mg/kg/day peroral dose after 4 days; details: route oral; method in brief: as §1
Mus musculus = experiment: Survival of mouse at 48 mg/kg/day, po after 28 days
Method in brief: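 Swiss mice (25 ± 1 g) were infected with 1 × 10⁶ parasitized RBC on day 0. Five mice per dose were treated orally on days 0–3, twice daily, in groundnut oil or 5% NaHCO₃. Parasitemia was followed by thin smears to day 28. Protection is the percentage of treated mice surviving beyond day 28. β-Arteether served as positive control.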

[4] = system: Plasmodium yoelii nigeriensis; experiment: Antimalarial activity against multidrug-resistant Plasmodium yoelii nigeriensis in mice (Mus musculus) at 30 mg/kg/day peroral dose after 4 days; details: route oral
[5] = system: Plasmodium yoelii nigeriensis; experiment: Antimalarial activity against multidrug-resistant Plasmodium yoelii nigeriensis in mice (Mus musculus) at 100 mg/kg/day peroral dose after 4 days; details: route oral

C=C(c1ccc(-c2ccccc2)cc1)C1COC2(CCC(=O)CC2)OO1 (centres undefined)
Activity [1]: 92%

C=C(c1ccccc1)C1COC2(CCC(=O)CC2)OO1 (centres undefined)
Activity [1]: 7%

C=C(c1ccccc1)C1COC2(CCC(O)CC2)OO1 (centres undefined)
Activity [1]: 78%

C=C(c1ccc(-c2ccccc2)cc1)C1COC2(CCC(OC(=O)CCC(=O)O)CC2)OO1 (centres undefined)
Activity [1]: 99%

C=C(c1ccc(-c2ccccc2)cc1)C1COC2(CCC(O)CC2)OO1 (centres undefined)
Activity [1]: 91%

C=C(c1ccccc1)C1COC2(CCC(OC(=O)CCC(=O)O)CC2)OO1 (centres undefined)
Activity [1]: 82%

C=C(c1ccccc1)C1COC2(CCC(C)(O)CC2)OO1 (centres undefined)
Activity [1]: 92%

C=C(c1ccccc1)C1COC2(CCC(=C(C)C(=O)OCC)CC2)OO1 (centres undefined)
Activity [1]: 39%

C=C(c1ccc(-c2ccccc2)cc1)C1COC2(CCC(=C(C)C(=O)OCC)CC2)OO1 (centres undefined)
Activity [1]: 100% | Activity [2]: 100%

C=C(c1ccccc1)C1COC2(CCC(O)(c3ccccc3)CC2)OO1 (centres undefined)
Activity [1]: 95%

C=C(c1ccc(Cl)cc1)C1COC2(CCC(=C(C)C(=O)OCC)CC2)OO1 (centres undefined)
Activity [1]: 87%

C=C(c1ccc(Cl)cc1)C1COC2(CCC(OC(=O)CCC(=O)O)CC2)OO1 (centres undefined)
Activity [1]: 39%

C=C(c1ccc(Cl)cc1)C1COC2(CCC(=CC(=O)OCC)CC2)OO1 (centres undefined)
Activity [3]: 100% | Activity [1]: 100% | Activity [2]: 100%

C=C(c1ccc(C)cc1)C1COC2(CCC(OC(=O)CCC(=O)O)CC2)OO1 (centres undefined)
Activity [1]: 97%

C=C(c1ccc(OC)cc1)C1COC2(CCC(=CC(=O)OCC)CC2)OO1 (centres undefined)
Activity [1]: 100% | Activity (Mus musculus): 40% | Activity [2]: 100%

C=C(c1ccc(Cl)cc1)C1COC2(CCC(O)CC2)OO1 (centres undefined)
Activity [1]: 74%

C=C(c1ccc(C)cc1)C1COC2(CCC(O)CC2)OO1 (centres undefined)
Activity [1]: 37%

C=C(c1ccc(C2CCCCC2)cc1)C1COC2(CCC(=CC(=O)OCC)CC2)OO1 (centres undefined)
Activity [1]: 100% | Activity (Mus musculus): 40% | Activity [2]: 100%

C=C(c1ccc(C)cc1)C1COC2(CCC(=O)CC2)OO1 (centres undefined)
Activity [1]: 7%

C=C(c1ccc(Cl)cc1)C1COC2(CCC(=O)CC2)OO1 (centres undefined)
Activity [1]: 18%

C=C(c1ccc(OC)cc1)C1COC2(CCC(=C(C)C(=O)OCC)CC2)OO1 (centres undefined)
Activity [1]: 18%

C=C(c1ccc2ccccc2c1)C1COC2(CCC(=CC(=O)OCC)CC2)OO1 (centres undefined)
Activity [3]: 100% | Activity [1]: 100% | Activity [2]: 100%

C=C(c1ccc2ccccc2c1)C1COC2(CCC(=C(C)C(=O)OCC)CC2)OO1 (centres undefined)
Activity [1]: 97%

C=C(c1ccc(C2CCCCC2)cc1)C1COC2(CCC(=O)CC2)OO1 (centres undefined)
Activity [1]: 100%

C=C(c1ccc2ccccc2c1)C1COC2(CCC(=O)CC2)OO1 (centres undefined)
Activity [1]: 15%

C=C(c1ccccc1)C1COC2(CCC(=CC(=O)OCC)CC2)OO1 (centres undefined)
Activity [3]: 99% | Activity [1]: 100% | Activity [2]: 100%

C=C(c1ccc(OC)cc1)C1COC2(CCC(=O)CC2)OO1 (centres undefined)
Activity [1]: 32%

C=C(c1ccc(C)cc1)C1COC2(CCC(=C(C)C(=O)OCC)CC2)OO1 (centres undefined)
Activity [1]: 100%

C=C(c1ccc(C)cc1)C1COC2(CCC(=CC(=O)OCC)CC2)OO1 (centres undefined)
Activity [3]: 100% | Activity [1]: 100% | Activity [2]: 100%

C=C(c1ccc(C2CCCCC2)cc1)C1COC2(CCC(=C(C)C(=O)OCC)CC2)OO1 (centres undefined)
Activity [1]: 100%

C=C(c1ccc(-c2ccccc2)cc1)C1COC2(CCC(=CC(=O)OCC)CC2)OO1 (centres undefined)
Activity [1]: 100% | Activity [2]: 93%

C=C(c1ccccc1)C1COC2(CCC(O)(CC(=O)OCC)CC2)OO1 (stereo in doubt; 24a)
Activity [1]: 87%

C=C(c1ccccc1)C1COC2(CCC(O)(CC(=O)OCC)CC2)OO1 (stereo in doubt; 24b)
Activity [1]: 37%

C=C(c1ccc(-c2ccccc2)cc1)C1COC2(CCC(O)(CC(=O)OCC)CC2)OO1 (stereo in doubt; 25a)
Activity [1]: 93%

C=C(c1ccc(-c2ccccc2)cc1)C1COC2(CCC(O)(CC(=O)OCC)CC2)OO1 (stereo in doubt; 25b)
Activity [1]: 97%

C=C(c1ccc(Cl)cc1)C1COC2(CCC(O)(CC(=O)OCC)CC2)OO1 (stereo in doubt; 26a)
Activity [1]: 31%

C=C(c1ccc(Cl)cc1)C1COC2(CCC(O)(CC(=O)OCC)CC2)OO1 (stereo in doubt; 26b)
Activity [1]: 74%

CCO[C@H]1O[C@@H]2O[C@@]3(C)CC[C@H]4[C@H](C)CC[C@@H]([C@H]1C)[C@@]24OO3 [ARTEMOTIL]
Activity [3]: 100% | Activity [2]: 100%

CCN(CC)CCCC(C)Nc1ccnc2cc(Cl)ccc12 (centres undefined) [CHLOROQUINE]
Activity [4]: 100% | Activity [5]: 100%

CCCCN(CCCC)CCC(O)c1cc2c(Cl)cc(Cl)cc2c2cc(C(F)(F)F)ccc12 (centres undefined) [HALOFANTRINE]
Activity [4]: 100% | Activity [5]: 100%

OC(c1cc(C(F)(F)F)nc2c(C(F)(F)F)cccc12)C1CCCCN1 (centres undefined) [MEFLOQUINE]
Activity [4]: 100% | Activity [5]: 100%
